From PubChem BioAssay
Shown are actives, neighbours in structure and some others; about 1.5% of the full set was active somewhere.
CXCR6 inh = CXCR6 receptor inhibitors, primary screen, cell-based, beta-arrestin, luminescence, CHO-K1 PathHunter, 1536-well | C-X-C chemokine receptor type 6 (Homo sapiens), O00574 | inhibition, % at 20 µM | 360,000 compounds, 0.36% hits | AID 602244, 2012; in the data active = inhibition above about 34%, passing the limit was not always enough;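 also: antagonist mode with CXCL16 agonist at 10 nM final; 0% = 10 nM CXCL16 with DMSO and 100% = unstimulated wells without agonist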
Target sequence (O00574 whole entry, looked up): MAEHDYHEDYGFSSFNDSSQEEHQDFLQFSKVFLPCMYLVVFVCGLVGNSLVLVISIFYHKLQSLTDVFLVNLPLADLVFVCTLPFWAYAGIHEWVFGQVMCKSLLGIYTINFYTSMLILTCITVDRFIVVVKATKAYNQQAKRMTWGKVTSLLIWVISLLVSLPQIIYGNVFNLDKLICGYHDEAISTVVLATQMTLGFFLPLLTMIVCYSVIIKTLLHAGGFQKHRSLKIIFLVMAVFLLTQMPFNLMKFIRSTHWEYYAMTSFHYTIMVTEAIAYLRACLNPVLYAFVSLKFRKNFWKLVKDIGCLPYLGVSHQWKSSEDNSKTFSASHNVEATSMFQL
EBI2 block = EBI2 receptor antagonists, beta-arrestin recruitment, primary screen, cell-based, luminescence, 7a,25-OHC stimulation, uHTS. AID 651636, 2012. 7a,25-OHC stimulated. inhibition, % at 5 µM. G-protein coupled receptor 183 (Homo sapiens), P32249. 360,000 compounds, 0.81% hits; in the data active = inhibition above about 38%;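 also: enzyme fragment complementation signal reports receptor beta-arrestin coupling in cells; 0% = agonist plus DMSO wells and 100% = wells without agonist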
APJ antag = antagonists of human apelin receptor APJ, primary screen, CHO-K1 cells, beta-arrestin complementation, luminescence; P35414; inhibition, % at 20 µM; 330,000 compounds, 0.32% hits;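 active = inhibition above about 40% at 20 µM, limit read from the data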;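 also: cells challenged with 10 nM apelin-13 agonist together with compound; plate controls were apelin-13 plus DMSO wells for no effect and DMSO wells lacking apelin-13 for full effect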
CCR6 antag = CCR6 receptor antagonists, primary screen, cell-based, CHO-K1, luminescence, beta-arrestin, uHTS | C-C chemokine receptor type 6 (Homo sapiens), P51684 | CHO-K1 CCR6 PathHunter beta-arrestin, CCL20-stimulated | inhibition, % at 20 µM | 340,000 compounds, 0.49% hits | AID 493098, 2011;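 active = compounds whose inhibition of the agonist-driven luminescence signal at 20 µM reaches about 50%, limit read from the data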;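 also: cells stimulated with CCL20 at 14 nM final; plate controls were DMSO with CCL20 for no effect and DMSO without agonist for full effect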
APJ agonist = agonists of human apelin receptor APJ, primary screen, CHO-K1 cells, PathHunter beta-arrestin, luminescence. P35414. 0% DMSO wells, 100% apelin. activation, % at 20 µM. 330,000 compounds, 0.11% hits. AID 2520, 2010;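 active = activation more than six SD over the plate average, tested at 20 µM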;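 also: 0% = DMSO alone and 100% = apelin-13 at 10 nM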
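Test system: CHO-K1 APJ beta-arrestin complementation cell line. Amount: cell density 1000 per well. Controls: DMSO negative, 10 nM Apelin-13 positive. Signal: luminescent beta-gal fragment complementation, chemiluminescent substrate. Read-out basis: agonist-driven arrestin binding to APJ. Timing: compound stimulation 90 min at 25 °C, detection 60 min.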
* hit, by the source's call.

CN(C)c1ncc(C2=C(Cl)C(=O)C(N3CCCC3)=C(Cl)C2=O)s1 was read as CXCR6 inh 14, EBI2 block -9, APJ antag -20, CCR6 antag 91* and APJ agonist 8.
Screening O=C(/C=C/c1ccc(O)c(O)c1)c1ccc(S(=O)(=O)N2CCCCCC2)cc1 returned CXCR6 inh 29, EBI2 block 10, APJ antag 42*, CCR6 antag 63* and APJ agonist -6.
`Cc1ccc(C(=O)N/C(=C\c2ccc(-c3ccc(Br)cc3)o2)C(=O)NCCCN(C)C)cc1` gave CXCR6 inh 12, EBI2 block -16, APJ antag 18, CCR6 antag 70* and APJ agonist -1.
For Cc1ccc(CCNC(=O)C2CCC(CNc3c(N4CCC(C)CC4)c(=O)c3=O)CC2)cc1 (centres undefined) the results were CXCR6 inh 5, EBI2 block 4, APJ antag -4, CCR6 antag 16 and APJ agonist -2.
COc1ccc(C(=O)OC(C)C(=O)NC(C)CCc2ccccc2)cc1OC (centres undefined) was read as CXCR6 inh 0, EBI2 block -9, APJ antag 6, CCR6 antag -5 and APJ agonist -3.
CSCCC(NC(=O)c1ccc(Cl)c([N+](=O)[O-])c1)C(=O)N1CCN(C/C=C/c2ccccc2)CC1 (centres undefined) was read as CXCR6 inh -15, EBI2 block 38, APJ antag -34, CCR6 antag 7 and APJ agonist -2.
NC(=O)C1CCCN(C(=O)CN2C(=O)NC(c3ccccc3)(c3ccccc3)C2=O)C1 (centres undefined) was read as CXCR6 inh 14, EBI2 block -3, APJ antag 8, CCR6 antag -5 and APJ agonist -3.
N/C(Cc1ccc(Cl)cc1)=N\OC(=O)c1cccc2ccccc12 was read as CXCR6 inh -14, EBI2 block 52*, APJ antag -36, CCR6 antag -2 and APJ agonist 17.
CCN(CC)c1ccc(/C=N/N=C(c2ccccc2)c2ccccc2)c(O)c1 was read as CXCR6 inh 2, EBI2 block 66*, APJ antag 5, CCR6 antag 21 and APJ agonist -1.
CCOC(=O)c1c(SCCN2CCCCC2)n(-c2ccccc2)c(=S)n(-c2ccccc2)c1=O was read as CXCR6 inh 86*, EBI2 block 9 and CCR6 antag 99*.
`COc1ccc(OCCN2CCC(C(=O)NC(c3ccccn3)c3ccccc3OC)CC2)cc1` (centres undefined) gave CXCR6 inh -1 and EBI2 block 4.
`CC(C)[C@@H](NC(=O)C1CCC(CNC(=O)[C@H](Cc2ccccc2)NC(=O)OC(C)(C)C)CC1)C(=O)O` (some centres undefined) gave CXCR6 inh 0, EBI2 block 5 and CCR6 antag 6.
`O=c1[nH]c(CN2CCCCC2)nc2ccccc12` gave CXCR6 inh 8, EBI2 block -13, APJ antag 3, CCR6 antag -1 and APJ agonist -2.
O=C(CN1CCSCC1)N/N=C/c1cccc(Cl)c1 was read as CXCR6 inh -3, EBI2 block 1, APJ antag -7, CCR6 antag 3 and APJ agonist -1.
`O=C(COC(=O)c1ccccc1)c1ccc(S(=O)(=O)N2CCCCC2)cc1` gave CXCR6 inh 27, EBI2 block 26, APJ antag 27, CCR6 antag 38 and APJ agonist -17.
For COc1ccc(C(=O)/C(C#N)=N/Nc2ccc([N+](=O)[O-])cc2)cc1 the results were CXCR6 inh 67*, EBI2 block -5, APJ antag 73*, CCR6 antag 76* and APJ agonist -10.
For CCC(C(=O)OCC(=O)Nc1cc(Cl)ccc1Cl)c1ccccc1 (centres undefined) the results were CXCR6 inh 1, EBI2 block 2, APJ antag 42*, CCR6 antag 21 and APJ agonist 2.
For O=C1NC(=S)SC1=C1CCCCCC1 the results were CXCR6 inh 5, EBI2 block -2, APJ antag 17, CCR6 antag 51* and APJ agonist -4.
For CC(C)(C)SCCNC(=O)COc1ccc(Cl)cc1 the results were CXCR6 inh 5, EBI2 block 33, APJ antag 2, CCR6 antag 5 and APJ agonist 1.
Screening COc1cc(/C=N/n2c(-c3ccc4c(c3)NC(=O)CO4)csc2=Nc2cccc(C)c2)ccc1O returned CXCR6 inh 13, EBI2 block 52*, APJ antag 7, CCR6 antag 19 and APJ agonist -4.
Screening COc1ccc(C(CNC(=O)COc2cccc(C(F)(F)F)c2)N2CCCC2)cc1 (centres undefined) returned CXCR6 inh 5, EBI2 block -2, APJ antag 12, CCR6 antag 11 and APJ agonist -4.
COc1ccc(C(=O)NCCN2C(=O)S/C(=C\c3cccnc3)C2=O)cc1[N+](=O)[O-] was read as CXCR6 inh -3, EBI2 block -6, APJ antag -9, CCR6 antag -1 and APJ agonist 0.
Screening COc1ccccc1Nc1ccc(C(=O)NC2CCCCC2)cn1 returned CXCR6 inh -2, EBI2 block 10, APJ antag -4, CCR6 antag 15 and APJ agonist -6.
`O=C1Nc2ccc(Br)cc2C1=C1CCCCC1` gave CXCR6 inh -2, EBI2 block -9, APJ antag -5, CCR6 antag -4 and APJ agonist 1.
`C=C(CC[C@@H](O)C(C)(C)O)[C@H]1CC[C@]2(C)[C@@H]1CCC1[C@@]3(C)CC[C@H](O)C(C)(C)C3CC[C@]12C` (some centres undefined) gave CXCR6 inh -6, EBI2 block -5, APJ antag -8, CCR6 antag 69* and APJ agonist -2.
CCOc1ccc(NC(=O)CN2CCN(CC(=O)Nc3cccc(F)c3)CC2)cc1 was read as CXCR6 inh 0, EBI2 block 0, APJ antag 8, CCR6 antag 16 and APJ agonist 4.
Screening CCN1C/C(=C\c2cccc([N+](=O)[O-])c2)C(=O)/C(=C/c2cccc([N+](=O)[O-])c2)C1 returned CXCR6 inh 31, EBI2 block 40 and CCR6 antag 73*.
`CC(C)C[C@H](N)c1nnc(S(=O)(=O)Cc2ccc(F)cc2)o1` gave CXCR6 inh 42*, EBI2 block -9, APJ antag 14, CCR6 antag 35 and APJ agonist -1.
COc1ccc2c(c1)c1ccc3c(c1n2C)C(=O)C=CC3=O was read as CXCR6 inh 79*, EBI2 block 0, APJ antag 44*, CCR6 antag 106* and APJ agonist -1.
Screening CC(NO)C(C)(C)NO (centres undefined) returned CXCR6 inh 38, EBI2 block 4, APJ antag 30, CCR6 antag 58* and APJ agonist -7.
Screening Oc1ccc(CN2CCN(Cc3ccccc3)CC2)c2cccnc12 returned CXCR6 inh 27, EBI2 block 68*, APJ antag 14, CCR6 antag 17 and APJ agonist -6.
CCc1cc2c(Nc3ccc(O)cc3)nc(C)nc2s1 was read as CXCR6 inh -7, EBI2 block 10, APJ antag 16, CCR6 antag -2 and APJ agonist 2.
